Key:
DU-145 [1] = test: Antiproliferative activity against human DU145 cells assessed as decrease in cell viability after 3 days by WST assay; format: functional, cell-based; conditions: DU-145, 72 h
Method in brief: (§1)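 Cells were seeded at 3,200 per well. PC-3 and LNCaP were grown in RPMI-1640 and DU-145 in EMEM, each with 10% FBS and 1% penicillin/streptomycin, at 37 °C and 5% CO2. Cells were exposed for 3 days to at least five concentrations, with DMSO as vehicle control. WST-1 reagent was then added for 3 h at 37 °C and absorbance read at 430 nm. IC50 came from linear inhibition, averaged over triplicates.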

PC-3 [2] = test: Induction of apoptosis in human PC3 cells assessed as early apoptotic cells at 2 uM after 16 hrs by F2N12S/CYTOX AADvanced double staining-based flow cytometric method (reference value: 2%); format: functional
PC-3 [3] = test: Induction of apoptosis in human PC3 cells assessed as early apoptotic cells at 10 uM after 16 hrs by F2N12S/CYTOX AADvanced double staining-based flow cytometric method (reference value: 2%); format: functional
PC-3 [4] = test: Induction of apoptosis in human PC3 cells assessed as early apoptotic cells at 6 uM after 16 hrs by F2N12S/CYTOX AADvanced double staining-based flow cytometric method (reference value: 2%); format: functional
PC-3 [5] = test: Induction of apoptosis in human PC3 cells assessed as viable cells at 10 uM after 16 hrs by F2N12S/CYTOX AADvanced double staining-based flow cytometric method (reference value: 95%); format: functional; conditions: PC-3, 16 h, read-out: Activity
PC-3 [6] = test: Induction of apoptosis in human PC3 cells assessed as late apoptotic/necrotic cells at 8 uM after 16 hrs by F2N12S/CYTOX AADvanced double staining-based flow cytometric method (reference value: 3%); format: functional
[7] = Plasma concentration in Sprague-Dawley rat at 10 mg/kg administered via oral gavage measured at 1 hr by HPLC-MS/MS analysis; format: ADME, organism-based
PC-3 [8] = test: Induction of apoptosis in human PC3 cells assessed as viable cells at 4 uM after 16 hrs by F2N12S/CYTOX AADvanced double staining-based flow cytometric method (reference value: 95%); format: functional; conditions: PC-3, 16 h, read-out: Activity
[9] = Plasma concentration in Sprague-Dawley rat at 10 mg/kg administered via oral gavage measured after 1 day by HPLC-MS/MS analysis; format: ADME, organism-based
PC-3 [10] = test: Induction of apoptosis in human PC3 cells assessed as viable cells at 6 uM after 16 hrs by F2N12S/CYTOX AADvanced double staining-based flow cytometric method (reference value: 95%); format: functional; conditions: PC-3, 16 h, read-out: Activity
[11] = AUC in Sprague-Dawley rat at 10 mg/kg administered via oral gavage by HPLC-MS/MS analysis; format: ADME, organism-based; conditions: in vivo
PC-3 [12] = test: Antiproliferative activity against human PC3 cells assessed as decrease in cell viability after 3 days by WST assay; format: functional, cell-based; conditions: PC-3, 72 h; method in brief: as §1
PC-3 [13] = test: Induction of apoptosis in human PC3 cells assessed as late apoptotic/necrotic cells at 15 uM after 16 hrs by F2N12S/CYTOX AADvanced double staining-based flow cytometric method (reference value: 3%); format: functional
CWR22R = test: Antiproliferative activity against human 22Rv1 cells expressing androgen receptor splice variants assessed as decrease in cell viability after 5 days by trypan blue exclusion assay; format: functional, cell-based; conditions: 22Rv1, 120 h
[14] = Tmax in Sprague-Dawley rat at 10 mg/kg administered via oral gavage by HPLC-MS/MS analysis; format: ADME, organism-based; conditions: in vivo
PC-3 [15] = test: Induction of apoptosis in human PC3 cells assessed as viable cells at 8 uM after 16 hrs by F2N12S/CYTOX AADvanced double staining-based flow cytometric method (reference value: 95%); format: functional; conditions: PC-3, 16 h, read-out: Activity
VCaP = test: Antiproliferative activity against human VCaP cells expressing androgen receptor splice variants assessed as decrease in cell viability after 5 days by trypan blue exclusion assay; format: functional, cell-based; conditions: 120 h
PC-3 [16] = test: Induction of apoptosis in human PC3 cells assessed as late apoptotic/necrotic cells at 4 uM after 16 hrs by F2N12S/CYTOX AADvanced double staining-based flow cytometric method (reference value: 3%); format: functional
PWR-1E [17] = test: Antiproliferative activity against human PWR-1E cells expressing androgen receptor and PSA assessed as decrease in cell viability after 3 days by WST assay; format: functional, cell-based; conditions: 72 h
Method in brief: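 Non-malignant prostate epithelial PWR-1E (adenovirus 12/SV40-immortalized) was seeded at 5,000 per well. Cells were exposed for 3 days at 37 °C in a CO2 incubator to at least five concentrations, with DMSO as vehicle control. WST-1 reagent was then added for 3 h at 37 °C and absorbance read at 430 nm. IC50 came from linear inhibition, as the mean of triplicate determinations.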

PC-3 [18] = test: Induction of apoptosis in human PC3 cells assessed as late apoptotic/necrotic cells at 2 uM after 16 hrs by F2N12S/CYTOX AADvanced double staining-based flow cytometric method (reference value: 3%); format: functional
PC-3 [19] = test: Cell cycle arrest in human PC3 cells assessed as accumulation at G0/G1 phase at 4 uM after 16 hrs by propidium iodide staining-based flow cytometric method (reference value: 51 to 52%); format: functional
[20] = Plasma concentration in Sprague-Dawley rat at 10 mg/kg administered via oral gavage measured at 3 hrs by HPLC-MS/MS analysis; format: ADME, organism-based
PC-3 [21] = test: Cell cycle arrest in human PC3 cells assessed as accumulation at G2 phase at 4 uM after 24 hrs by propidium iodide staining-based flow cytometric method (reference value: 24%); format: functional
PC-3 [22] = test: Induction of apoptosis in human PC3 cells assessed as viable cells at 15 uM after 16 hrs by F2N12S/CYTOX AADvanced double staining-based flow cytometric method (reference value: 95%); format: functional; conditions: PC-3, 16 h, read-out: Activity
PC-3 [23] = test: Induction of apoptosis in human PC3 cells assessed as early apoptotic cells at 8 uM after 16 hrs by F2N12S/CYTOX AADvanced double staining-based flow cytometric method (reference value: 2%); format: functional
LNCaP [24] = test: Antiproliferative activity against human LNCAP cells assessed as decrease in cell viability after 3 days by WST assay; format: functional, cell-based; conditions: 72 h; method in brief: as §1
LNCaP [25] = test: Potency index, ratio of curcumin IC50 to test compound IC50 for human LNCAP cells; format: functional
Rattus norvegicus [26] = test: Acute toxicity in Sprague-Dawley rat assessed as mortality at 10 mg/kg administered via oral gavage after 48 hrs; format: organism-based; conditions: in vivo
Method in brief: (§2)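 Male Sprague-Dawley rats (250–300 g, n = 4) each received a single 10 mg/kg oral gavage dose. The vehicle was 5% DMSO, 40% polyethylene glycol 400 and 55% saline. Blood was drawn from the lateral tail vein at 1, 3, 6 and 24 h for plasma drug levels. Toxicity was scored as observed deaths after dosing.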

PC-3 [27] = test: Induction of apoptosis in human PC3 cells assessed as viable cells at 2 uM after 16 hrs by F2N12S/CYTOX AADvanced double staining-based flow cytometric method (reference value: 95%); format: functional; conditions: PC-3, 16 h, read-out: Activity
PC-3 [28] = test: Potency index, ratio of curcumin IC50 to test compound IC50 for human PC3 cells; format: functional
[29] = Cmax in Sprague-Dawley rat at 10 mg/kg administered via oral gavage by HPLC-MS/MS analysis; format: ADME, organism-based; parameters: dose 10 mg/kg, route oral; conditions: in vivo
PC-3 [30] = test: Induction of apoptosis in human PC3 cells assessed as late apoptotic/necrotic cells at 6 uM after 16 hrs by F2N12S/CYTOX AADvanced double staining-based flow cytometric method (reference value: 3%); format: functional
PC-3 [31] = test: Cell cycle arrest in human PC3 cells assessed as accumulation at G0/G1 phase at 4 uM after 24 hrs by propidium iodide staining-based flow cytometric method (reference value: 59 to 62%); format: functional
DU-145 [32] = test: Potency index, ratio of curcumin IC50 to test compound IC50 for human DU145 cells; format: functional
PC-3 [33] = test: Induction of apoptosis in human PC3 cells assessed as late apoptotic/necrotic cells at 10 uM after 16 hrs by F2N12S/CYTOX AADvanced double staining-based flow cytometric method (reference value: 3%); format: functional
[34] = Plasma concentration in Sprague-Dawley rat at 10 mg/kg administered via oral gavage measured at 6 hrs by HPLC-MS/MS analysis; format: ADME, organism-based
[35] = Antiproliferative activity against human LNCaP95 cells expressing androgen receptor splice variants assessed as decrease in cell viability after 5 days by trypan blue exclusion assay; format: functional, cell-based; conditions: LNCaP-95, 120 h
PC-3 [36] = test: Induction of apoptosis in human PC3 cells assessed as early apoptotic cells at 15 uM after 16 hrs by F2N12S/CYTOX AADvanced double staining-based flow cytometric method (reference value: 2%); format: functional
PWR-1E [37] = test: Potency index, ratio of curcumin IC50 to test compound IC50 for human PWR-1E cells expressing androgen receptor and PSA; format: functional
[38] = Drug metabolism in human liver microsomes assessed as (1Z,4E)-5-(1-ethyl-1H-benzo[d]imidazol-2-yl)-1-hydroxy-1-(2-methyl-4-(trifluoromethyl)thiazol-5-yl)penta-1,4-dien-3-one formation at 10 mM after 60 mins by UHPLC analysis; format: ADME, microsome
Method in brief: (§3)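 Pooled human liver microsomes in potassium phosphate buffer (pH 7.4) with NADPH solutions A and B were preincubated for 5 min at 37 °C. Compound was then added from a 10 mM stock (3 μL into 300 μL total) and incubated 60 min at 37 °C. Reactions were quenched with an equal volume of methanol and centrifuged (10,000 × g, 4 min, 4 °C). Supernatant went to UHPLC–high-resolution MS for metabolite identification.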

[39] = Drug metabolism in human liver microsomes assessed as (1Z,4E)-1-(1-ethyl-1H-benzo[d]imidazol-2-yl)-1-hydroxy-5-(2-methyl-4-(trifluoromethyl)thiazol-5-yl)penta-1,4-dien-3-one formation at 10 mM after 60 mins by UHPLC analysis; format: ADME, microsome; method in brief: as §3
[40] = Retention time of the compound; format: physicochemical
Rattus norvegicus [41] = test: Acute toxicity in Sprague-Dawley rat at 10 mg/kg administered via oral gavage; format: organism-based; conditions: in vivo; method in brief: as §2

Structure (SMILES): CCCn1ccnc1/C=C/C(=O)/C=C/c1nc2ccccc2n1CCC
- IC50 (DU-145 [1]): 220 nM
- Activity (PC-3 [2]): 3%
- Activity (PC-3 [3]): 49%
- Activity (PC-3 [4]): 43%
- viability at 10 µM (PC-3 [5]): 8%
- Activity (PC-3 [6]): 42%
- concentration at 1 h [7]: 114 ng/mL
- viability at 4 µM (PC-3 [8]): 55%
- concentration at 24 h [9]: 86 ng/mL
- viability at 6 µM (PC-3 [10]): 22%
- AUC [11]: 4390 ng·h/mL
- IC50 (PC-3 [12]): 100 nM
- Activity (PC-3 [13]): 47%
- IC50 (CWR22R): 220 nM
- Tmax [14]: 6 h
- viability at 8 µM (PC-3 [15]): 13%
- IC50 (VCaP): 1120 nM
- Activity (PC-3 [16]): 23%
- IC50 (PWR-1E [17]): 20 nM
- Activity (PC-3 [18]): 4%
- Activity (PC-3 [19]): 78%
- concentration at 3 h [20]: 196 ng/mL
- Activity (PC-3 [21]): 14%
- viability at 15 µM (PC-3 [22]): 1%
- Activity (PC-3 [23]): 45%
- IC50 (LNCaP [24]): 220 nM
- Ratio IC50 (LNCaP [25]): 62
- Activity (Rattus norvegicus [26]): Toxic
- viability at 2 µM (PC-3 [27]): 93%
- Ratio IC50 (PC-3 [28]): 254
- Cmax [29]: 281 ng/mL
- Activity (PC-3 [30]): 35%
- Activity (PC-3 [31]): 76%
- Ratio IC50 (DU-145 [32]): 119
- Activity (PC-3 [33]): 43%
- concentration at 6 h [34]: 281 ng/mL
- IC50 [35]: 350 nM
- Activity (PC-3 [36]): 52%
- Ratio IC50 (PWR-1E [37]): 443

Structure (SMILES): CCn1c(/C=C/C(=O)/C=C/c2sc(C)nc2C(F)(F)F)nc2ccccc21
- IC50 (DU-145 [1]): 500 nM
- concentration at 1 h [7]: 112 ng/mL
- concentration at 24 h [9]: 314 ng/mL
- Drug metabolism [38]: Metabolite_Detected
- AUC [11]: 18300 ng·h/mL
- IC50 (PC-3 [12]): 230 nM
- IC50 (CWR22R): 220 nM
- Tmax [14]: 6 h
- IC50 (VCaP): 1410 nM
- IC50 (PWR-1E [17]): 80 nM
- concentration at 3 h [20]: 982 ng/mL
- IC50 (LNCaP [24]): 250 nM
- Ratio IC50 (LNCaP [25]): 54
- Drug metabolism [39]: Metabolite_Detected
- Ratio IC50 (PC-3 [28]): 110
- Cmax [29]: 3.25 µM
- Ratio IC50 (DU-145 [32]): 53
- concentration at 6 h [34]: 1230 ng/mL
- IC50 [35]: 380 nM
- Retention_time [40]: 5.05 min
- Activity (Rattus norvegicus [41]): Non-Toxic

Reference: ChEMBL document CHEMBL4190216, “Asymmetric 1,5-diarylpenta-1,4-dien-3-ones: Antiproliferative activity in prostate epithelial cell models and pharmacokinetic studies” (Eur J Med Chem, 2017)
